Measurements collected from several papers.
Each line is one published result; the experiments were not run side by side.
Target: Aurora kinase B (AURKB, Homo sapiens, UniProt Q96GD4)
Read-out: enzyme activity

SMILES	action	technique	tested at	remaining activity [%]
CCCOc1ccc(OC)c(F)c1C(=O)c1ccc(C(=O)N[C@@H]2CNC[C@H]2NC(=O)c2ccc3[nH]ncc3c2)cc1	inhibitor	–	10 µM	10
Cc1nn(CC(F)(F)F)cc1Nc1ncc(C2CC2)c(NCc2ccc(S(N)(=O)=O)cc2)n1	inhibitor	radiometric	1 µM	102
Nc1nc(Nc2ccccc2)sc1C(=O)c1c(F)cccc1F	inhibitor	–	10 µM	24
Cc1cnc(NC2CCOCC2)nc1-n1cnc(C(=O)NC(CN)c2cc(F)cc(Cl)c2)c1 (stereo not shown)	inhibitor	radiometric	1 µM	84
NS(=O)(=O)c1ccc(CNc2ccnc(Nc3cccc(NC(=O)N4CCCC4)c3)n2)cc1	inhibitor	radiometric	1 µM	53
CS(=O)(=O)CCNCc1ccc(-c2ccc3ncnc(Nc4ccc(OCc5cccc(F)c5)c(Cl)c4)c3c2)o1	–	–	0.5 µM	98.4
O=C(NCCCNc1nc(Nc2cccc(NC(=O)N3CCCC3)c2)ncc1I)c1cccs1	inhibitor	radiometric	1 µM	3
CCN(CC)c1ccc(C2=NNC(=O)CC2C)cc1[N+](=O)[O-] (stereo not shown)	inhibitor	–	10 µM	118
COc1cc(Nc2cnc(C#N)c(O[C@H](C)CN(C)C)n2)ncc1-c1cnn(C)c1	inhibitor	radiometric	10 µM	53
Cc1nn(CC(F)(F)F)cc1Nc1nccc(NCCCNC(=O)C2CCC2)n1	inhibitor	radiometric	1 µM	90
Cc1ccc(C(=O)Nc2ccc(CN3CCN(C)CC3)c(C(F)(F)F)c2)cc1C#Cc1cnc2cccnn12	inhibitor	–	23.5 nM	84
O=C1Nc2ccc(Cl)cc2C1=Cc1cc(Cl)c(O)c(Cl)c1	–	–	0.5 µM	9.19
Cn1c(=O)n(-c2ccc(C(C)(C)C#N)cc2)c2c3cc(-c4cnc5ccccc5c4)ccc3ncc21	inhibitor	–	10 µM	101
COc1cc2ncnc(Nc3ccc(F)c(Cl)c3)c2cc1OCCCN1CCOCC1	–	–	0.5 µM	106
CC(C)(C)c1nc(-c2cccc(NS(=O)(=O)c3c(F)cccc3F)c2F)c(-c2ccnc(N)n2)s1	inhibitor	radiometric	1 µM	81
O=C(Nc1cnn(-c2csc(C(=O)NC3COC3)c2)c1)Nc1c(F)cccc1Cl	inhibitor	–	5 µM	69.8
O=C(NCCCNc1nc(Nc2cccc(CN3CCOCC3)c2)ncc1C1CC1)C1CCC1	inhibitor	radiometric	1 µM	5
O=C1NC(=O)c2cc(Nc3ccc(F)cc3)c(Nc3ccc(F)cc3)cc21	inhibitor	–	0.5 µM	99.7
COc1cc(Cl)c(C(=O)N[C@@H](CN[C@H]2CC[C@@H](N)CC2)Cc2ccc(C#N)cc2)cc1-c1ccc(CN[C@H](C)c2ccc(C)cc2)o1	inhibitor	–	1 µM	96
